Published values gathered from unrelated publications.
Each line is one published result; the experiments were not run side by side. ≈ marks a conversion by molar mass, not a printed value.

Structure (SMILES) | tested on | test | system | conditions | measurement | value
Nc1ccc(S(=O)(=O)Nc2ncccn2)cc1 | Klebsiella pneumoniae | microbial growth, well diffusion |  | 20 µg/mL | inhibition zone | 2 mm
CC1(C)S[C@@H]2[C@H](NC(=O)[C@H](N)c3ccccc3)C(=O)N2[C@H]1C(=O)O | Streptococcus pneumoniae | microbial growth, agar dilution | ATCC49619 |  | MIC | 0.5 µg/mL (≈ 1.43 µM)
CC1(C)C[C@H]2[C@H]1CC[C@]1(C)CCC[C@@]2(NS(=O)(=O)C(C)(C)C)C1 | HT-29 | cell growth or viability, CCK-8 |  | 50 µM | inhibition | 71.4%
CCS(=O)(=O)Oc1ccc(C=NNC(=O)CSc2nc3c(C)cccc3c(=O)n2-c2ccccc2)cc1 | Klebsiella pneumoniae | microbial growth, well diffusion |  | 20 µg/mL | inhibition zone | 2 mm
CC1(C)C[C@H]2[C@H]1CC[C@]1(C)CCC[C@@]2(NS(C)(=O)=O)C1 | HT-29 | cell growth or viability, CCK-8 |  | 10 µM | inhibition | < 50%
COc1ccc(C=NNC(=O)CSc2nc3ccc(Cl)cc3c(=O)n2-c2ccccc2)cc1OS(C)(=O)=O | Klebsiella pneumoniae | microbial growth, well diffusion |  | 20 µg/mL | inhibition zone | 3 mm
CC1(C)C[C@H]2[C@H]1CC[C@]1(C)CCC[C@@]2(NS(=O)(=O)c2cc(Cl)cc(Cl)c2O)C1 | HT-29 | cell growth or viability, CCK-8 |  | 10 µM | inhibition | < 50%
O=c1c2cc(Cl)ccc2nc(-c2ccccc2)n1N=Cc1ccc(Cl)c(Cl)c1 | LLC-PK1 | cell growth or viability, MTT |  | 72 h | IC50 | 337 µM
CC(=O)NC[C@H]1CN(c2ccc(N3CCOCC3)c(F)c2)C(=O)O1 | Streptococcus pneumoniae | microbial growth, agar dilution | ATCC49619 |  | MIC | 0.5 µg/mL (≈ 1.48 µM)
Cc1nc(Nc2ncc(C(=O)Nc3c(C)cccc3Cl)s2)cc(N2CC[C@H](O)C2)n1 | U2932 | cell growth or viability, ATP luminescence |  | 10 µM, 72 h | inhibition | 58%
CCCS(=O)(=O)Oc1cc(C=NNC(=O)CSc2nc3c(C)cccc3c(=O)n2-c2ccccc2)ccc1OC | Klebsiella pneumoniae | microbial growth, well diffusion |  | 20 µg/mL | inhibition zone | 2 mm
CC[C@H]1OC(=O)[C@H](C)[C@@H](O[C@H]2C[C@@](C)(OC)[C@@H](O)[C@H](C)O2)[C@H](C)[C@@H](O[C@@H]2O[C@H](C)C[C@H](N(C)C)[C@H]2O)[C@](C)(O)C[C@@H](C)/C(=N\OCOCCOC)[C@H](C)[C@@H](O)[C@]1(C)O | Streptococcus pneumoniae | microbial growth |  | clinical isolate | MIC90 | 4 µg/mL (≈ 4.78 µM)
CS(=O)(=O)Oc1ccc(C=NNC(=O)CSc2nc3ccc(Cl)cc3c(=O)n2-c2ccccc2)cc1 | Klebsiella pneumoniae | microbial growth, well diffusion |  | 20 µg/mL | inhibition zone | 2 mm
C=C[C@]1(C)C[C@@H](OC(=O)CS[C@@H]2C[C@H]3CC[C@@H](C2)N3C)[C@]2(C)[C@H](C)CC[C@]3(CCC(=O)[C@H]32)[C@@H](C)[C@@H]1O | Streptococcus pneumoniae | microbial growth | PRSP | clinical isolate | MIC90 | 0.0312 µg/mL (≈ 0.0604 µM)
CC1(C)C[C@H]2[C@H]1CC[C@]1(C)CCC[C@@]2(n2cc(CNC(N)=O)nn2)C1 | HT-29 | cell growth or viability, CCK-8 |  | 10 µM | inhibition | < 50%
COc1cc(C=NNC(=O)CSc2nc3c(C)cccc3c(=O)n2-c2ccccc2)ccc1OS(C)(=O)=O | Klebsiella pneumoniae | microbial growth, well diffusion |  | 20 µg/mL | inhibition zone | 3 mm
CC1(C)C[C@H]2[C@H]1CC[C@]1(C)CCC[C@@]2(n2cc(CN3CCOCC3)nn2)C1 | HT-29 | cell growth or viability, CCK-8 |  | 10 µM | inhibition | < 50%
COc1ccc(C=Nn2c(-c3ccccc3)nc3ccc(Cl)cc3c2=O)cc1O | LLC-PK1 | cell growth or viability, MTT |  | 72 h | IC50 | 279 µM
O=c1oc2ccccc2c(Nc2ccccc2)c1I | Klebsiella pneumoniae | microbial growth, broth dilution |  |  | MIC90 | 9 µg/mL (≈ 24.8 µM)
CCCS(=O)(=O)Oc1ccc(C=NNC(=O)CSc2nc3ccc(Cl)cc3c(=O)n2-c2ccccc2)cc1 | Klebsiella pneumoniae | microbial growth, well diffusion |  | 20 µg/mL | inhibition zone | 3 mm
CC1(C)C[C@H]2[C@H]1CC[C@]1(C)CCC[C@@]2(n2cc(C(=O)NC3CCNCC3)nn2)C1 | HT-29 | cell growth or viability, CCK-8 |  | 50 µM | inhibition | 74.4%
COc1c(N2C[C@@H]3CCCN[C@@H]3C2)c(F)cc2c(=O)c(C(=O)O)cn(C3CC3)c12 | Streptococcus pneumoniae | microbial growth, agar dilution | ATCC49619 |  | MIC | 0.125 µg/mL (≈ 0.311 µM)
CN(C)c1ccc(C=Nn2c(-c3ccccc3)nc3ccc(Cl)cc3c2=O)cc1 | LLC-PK1 | cell growth or viability, MTT |  | 72 h | IC50 | 62.8 µM
CC1(C)C[C@H]2[C@H]1CC[C@]1(C)CCC[C@@]2(NS(=O)(=O)c2ccc(OC(F)(F)F)cc2)C1 | HT-29 | cell growth or viability, CCK-8 |  | 10 µM | inhibition | < 50%
CCS(=O)(=O)Oc1cc(C=NNC(=O)CSc2nc3c(C)cccc3c(=O)n2-c2ccccc2)ccc1OC | Klebsiella pneumoniae | microbial growth, well diffusion |  | 20 µg/mL | inhibition zone | 3 mm
CC1(C)C[C@H]2[C@H]1CC[C@]1(C)CCC[C@@]2(n2cc(C(=O)O)nn2)C1 | HT-29 | cell growth or viability, CCK-8 |  | 50 µM | inhibition | 32.3%
CN[C@H](CC(C)C)C(=O)N[C@H]1C(=O)N[C@@H](CC(N)=O)C(=O)N[C@H]2C(=O)N[C@H]3C(=O)N[C@H](C(=O)N[C@H](C(=O)O)c4cc(O)cc(O)c4-c4cc3ccc4O)[C@H](O)c3ccc(c(Cl)c3)Oc3cc2cc(c3O[C@@H]2O[C@H](CO)[C@@H](O)[C@H](O)[C@H]2O[C@H]2C[C@](C)(N)[C@H](O)[C@H](C)O2)Oc2ccc(cc2Cl)[C@H]1O | Streptococcus pneumoniae | microbial growth | PRSP | clinical isolate | MIC90 | 1 µg/mL (≈ 0.69 µM)
